ChEMBL document CHEMBL3868583, “6-Aryl substituted 4-(4-cyanomethyl) phenylamino quinazolines as a new class of isoform-selective PI3K-alpha inhibitors” (Eur J Med Chem, 2016)
Values after ≈ are worked out from the molar mass of the structure shown.

Columns and labels:
CYP2D6 = CYP2D6 (Homo sapiens, UniProt P10635); assay: Inhibition of human CYP2D6 at 10 uM after 10 mins by fluorescence assay; format: ADME
[1] = molecular target: Phosphatidylinositol 4,5-bisphosphate 3-kinase catalytic subunit alpha isoform (Homo sapiens, UniProt P42336); assay: Inhibition of PI3Kalpha (unknown origin) using diC8 PIP2 as substrate at 0.5 uM after 80 mins by ADP-glo assay
Sequence of Phosphatidylinositol 4,5-bisphosphate 3-kinase catalytic subunit alpha isoform (P42336 whole entry, canonical isoform): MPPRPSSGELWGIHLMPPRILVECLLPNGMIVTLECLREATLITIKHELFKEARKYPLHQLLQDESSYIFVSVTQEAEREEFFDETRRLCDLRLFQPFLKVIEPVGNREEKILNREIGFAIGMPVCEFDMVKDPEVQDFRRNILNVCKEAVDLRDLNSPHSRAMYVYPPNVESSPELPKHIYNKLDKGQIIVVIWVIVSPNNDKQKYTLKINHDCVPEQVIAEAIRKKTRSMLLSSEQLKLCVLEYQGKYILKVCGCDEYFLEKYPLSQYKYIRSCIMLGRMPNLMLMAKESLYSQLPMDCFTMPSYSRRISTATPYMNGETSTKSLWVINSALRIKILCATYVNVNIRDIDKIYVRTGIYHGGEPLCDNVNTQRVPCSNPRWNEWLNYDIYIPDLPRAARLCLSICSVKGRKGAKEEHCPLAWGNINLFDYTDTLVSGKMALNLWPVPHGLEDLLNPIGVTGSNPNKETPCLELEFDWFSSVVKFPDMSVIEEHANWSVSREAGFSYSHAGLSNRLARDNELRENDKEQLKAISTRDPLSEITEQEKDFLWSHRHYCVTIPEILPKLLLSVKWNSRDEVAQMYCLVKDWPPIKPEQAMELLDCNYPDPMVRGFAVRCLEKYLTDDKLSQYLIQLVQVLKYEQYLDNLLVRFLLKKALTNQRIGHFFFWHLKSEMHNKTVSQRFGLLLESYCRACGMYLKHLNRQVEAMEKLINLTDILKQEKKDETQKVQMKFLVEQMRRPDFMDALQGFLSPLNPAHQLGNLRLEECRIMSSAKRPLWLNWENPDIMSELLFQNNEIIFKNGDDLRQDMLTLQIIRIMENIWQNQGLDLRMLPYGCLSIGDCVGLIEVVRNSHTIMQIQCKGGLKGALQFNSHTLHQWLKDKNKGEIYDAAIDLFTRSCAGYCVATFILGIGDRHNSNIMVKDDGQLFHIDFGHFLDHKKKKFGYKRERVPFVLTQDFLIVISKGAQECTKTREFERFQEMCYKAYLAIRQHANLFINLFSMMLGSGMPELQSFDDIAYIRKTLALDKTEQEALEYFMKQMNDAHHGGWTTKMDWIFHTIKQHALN

[2] = Cytotoxicity against HGF cells assessed as cell growth inhibition after 48 hrs by MTT assay; format: toxicity, cell-based; settings: human
[3] = Cytotoxicity against human HL60 cells assessed as cell growth inhibition after 48 hrs by MTT assay; format: functional; settings: HL-60, 48 h
Procedure, shortened: (§1)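 MTT assay: 3 × 10^3 cells/well seeded, compounds added after 24 h at final […], 48 h exposure. MTT (2.5 mg/mL in PBS) added, formazan dissolved in DMSO, absorbance 570 nm. Viability as % of untreated; three independent experiments, mean ± SD.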

[4] = Thermodynamic equilibrium solubility of compound in simulated intestinal fluid up to 300 ug after 4 hrs by UV absorbance method; format: ADME; settings: read-out: Therm_solubility
Procedure, shortened: (§2)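 Methanol stock evaporated in wells to give 1–300 µg solid; 200 µl medium (water, PBS, SGF or SIF) added, shaken 300 rpm 4 h at 25 ± 1 °C, equilibrated overnight, centrifuged; supernatant UV absorbance at λmax; saturation point from concentration–absorbance curve; triplicate.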

Homo sapiens [5] = species on record: Homo sapiens; assay: Selectivity ratio of IC50 for PI3Kdelta (unknown origin) to IC50 for PI3Kalpha (unknown origin)
[6] = Cytotoxicity against human MCF7 cells assessed as cell growth inhibition after 48 hrs by MTT assay; format: functional; settings: MCF7, 48 h; procedure, shortened: as §1
[7] = Thermodynamic equilibrium solubility of compound in water up to 300 ug after 4 hrs by UV absorbance method; format: physicochemical; settings: read-out: Therm_solubility; procedure, shortened: as §2
[8] = Cytotoxicity against human PC3 cells assessed as cell growth inhibition after 48 hrs by MTT assay; format: functional; settings: PC-3, 48 h; procedure, shortened: as §1
PC-3 [9] = assay: Induction of cell cycle arrest in human PC3 cells assessed as accumulation at subG1 phase after 24 hrs by propidium iodide-staining based FACS analysis; format: functional
Procedure, shortened: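 PC-3 cells exposed 24 h at indicated concentrations, pelleted, fixed overnight in ice-cold 70% ethanol at 4 °C, RNase 0.2 mg/mL at 37 °C 1 h, propidium iodide 10 µg/mL 30 min in dark; 10,000 events acquired (FL2-A vs FL2-W); DNA histograms modelled for apoptotic (sub-G1), G1, S and G2-M fractions.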

CYP2C9 = CYP2C9 (Homo sapiens, UniProt P11712); assay: Inhibition of human CYP2C9 at 10 uM after 10 mins by fluorescence assay; format: ADME
Sequence of CYP2C9 (P11712 whole entry): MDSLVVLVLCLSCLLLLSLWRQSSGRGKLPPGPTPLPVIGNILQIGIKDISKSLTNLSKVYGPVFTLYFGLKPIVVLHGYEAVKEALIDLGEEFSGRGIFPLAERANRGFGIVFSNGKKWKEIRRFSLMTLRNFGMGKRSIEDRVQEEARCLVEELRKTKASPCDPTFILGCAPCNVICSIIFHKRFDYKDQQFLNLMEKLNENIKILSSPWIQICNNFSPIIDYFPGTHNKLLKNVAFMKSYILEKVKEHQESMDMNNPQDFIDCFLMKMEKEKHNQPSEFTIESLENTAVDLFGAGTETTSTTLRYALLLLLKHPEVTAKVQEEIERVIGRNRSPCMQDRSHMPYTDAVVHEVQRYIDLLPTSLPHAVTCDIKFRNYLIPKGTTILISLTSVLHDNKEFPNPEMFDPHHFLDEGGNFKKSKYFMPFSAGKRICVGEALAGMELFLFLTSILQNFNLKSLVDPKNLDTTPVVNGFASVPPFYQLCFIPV

[10] = Thermodynamic equilibrium solubility of compound in simulated gastric fluid up to 300 ug after 4 hrs by UV absorbance method; format: ADME; settings: read-out: Therm_solubility; procedure, shortened: as §2
[11] = Thermodynamic equilibrium solubility of compound in PBS up to 300 ug after 4 hrs by UV absorbance method; format: physicochemical; settings: read-out: Therm_solubility; procedure, shortened: as §2
CYP1A2 = molecular target: T1, CYP1A2 (Homo sapiens, UniProt P05177); assay: Inhibition of human CYP1A2 at 10 uM after 10 mins by fluorescence assay; format: ADME
T1 sequence (P05177 whole entry): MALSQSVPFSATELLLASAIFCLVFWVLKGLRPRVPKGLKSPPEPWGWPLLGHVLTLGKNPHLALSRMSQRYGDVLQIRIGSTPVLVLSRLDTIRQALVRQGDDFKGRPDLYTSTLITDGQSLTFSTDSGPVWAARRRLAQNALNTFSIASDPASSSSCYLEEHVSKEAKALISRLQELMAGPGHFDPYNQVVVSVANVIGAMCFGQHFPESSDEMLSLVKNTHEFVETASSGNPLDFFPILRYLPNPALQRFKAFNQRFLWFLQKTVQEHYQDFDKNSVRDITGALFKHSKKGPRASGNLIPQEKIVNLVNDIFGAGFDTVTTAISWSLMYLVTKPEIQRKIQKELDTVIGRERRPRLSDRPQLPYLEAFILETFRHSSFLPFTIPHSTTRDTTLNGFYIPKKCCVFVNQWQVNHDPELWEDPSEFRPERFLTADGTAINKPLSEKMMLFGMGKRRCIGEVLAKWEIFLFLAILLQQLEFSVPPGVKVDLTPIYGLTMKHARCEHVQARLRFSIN

[12] = Efflux ratio of permeability in human Caco2 cells after 90 mins by LC-MS/MS analysis; format: ADME, cell-based; settings: Caco-2
Procedure, shortened: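 Caco-2 monolayers grown 21 days (TEER >500). Compound in HBSS with 10 mM HEPES dosed to the apical chamber, and in a repeat run to the basolateral chamber. Both chambers sampled at 0 and 90 min at 37 °C. Analysis by LC-MS/MS.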

CYP2C19 = CYP2C19 (Homo sapiens, UniProt P33261); assay: Inhibition of human CYP2C19 at 10 uM after 10 mins by fluorescence assay; format: ADME
Sequence of CYP2C19 (P33261 whole entry): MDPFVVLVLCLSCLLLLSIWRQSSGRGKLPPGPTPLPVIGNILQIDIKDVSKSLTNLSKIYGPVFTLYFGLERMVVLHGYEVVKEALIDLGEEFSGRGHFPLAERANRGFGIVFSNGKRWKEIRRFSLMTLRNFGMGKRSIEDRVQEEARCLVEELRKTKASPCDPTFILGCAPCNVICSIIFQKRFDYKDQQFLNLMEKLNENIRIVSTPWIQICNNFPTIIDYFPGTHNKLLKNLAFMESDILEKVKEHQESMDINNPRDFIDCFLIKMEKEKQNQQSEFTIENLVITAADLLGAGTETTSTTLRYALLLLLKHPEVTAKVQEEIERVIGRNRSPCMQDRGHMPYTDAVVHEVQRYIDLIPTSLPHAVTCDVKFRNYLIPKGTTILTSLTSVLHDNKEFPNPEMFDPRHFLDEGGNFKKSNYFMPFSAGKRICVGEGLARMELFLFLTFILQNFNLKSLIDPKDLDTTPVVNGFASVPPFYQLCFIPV

MCF7 = assay: Induction of cell cycle arrest in human MCF7 cells assessed as accumulation at subG1 phase after 24 hrs by propidium iodide-staining based FACS analysis; format: functional
Procedure, shortened: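 MCF-7 or PC-3 cells treated at indicated concentrations for 24 h, pelleted, PBS-washed, fixed in ice-cold 70% ethanol overnight at 4 °C. RNase 0.2 mg/mL 1 h at 37 °C, propidium iodide 10 µg/mL 30 min dark. 10,000 events (FL2-A vs FL2-W) by flow cytometry; fractions in apoptosis/sub-G1, G1, S, G2-M.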

Homo sapiens [13] = species on record: Homo sapiens; assay: Selectivity ratio of IC50 for PI3Kbeta (unknown origin) to IC50 for PI3Kalpha (unknown origin)
[14] = Cytotoxicity against HEK293 cells assessed as cell growth inhibition after 48 hrs by MTT assay; format: toxicity, cell-based; settings: human
PC-3 [15] = assay: Induction of apoptosis in human PC3 cells assessed as loss of mitochondrial membrane potential at 20 uM after 24 hrs by rhodamine-123-staining based FACS analysis (reference value: 5 % ); format: functional
Procedure, shortened: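 Cells (MCF-7 or PC-3) exposed to indicated concentrations for 24 h; rhodamine-123 (5 µM) added 1 h before end. Cells collected, PBS-washed; fluorescence of 10,000 events read in FL-1 by flow cytometry, loss of mitochondrial potential scored as decreased intensity.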

[16] = Cytotoxicity against human FR2 cells assessed as cell growth inhibition after 48 hrs by MTT assay; format: toxicity, cell-based
Homo sapiens [17] = species on record: Homo sapiens; assay: Selectivity ratio of IC50 for PI3Kgamma (unknown origin) to IC50 for PI3Kalpha (unknown origin)
CYP3A4 = CYP3A4 (Homo sapiens, UniProt P08684); assay: Inhibition of human CYP3A4 at 10 uM after 10 mins by fluorescence assay; format: ADME
Sequence of CYP3A4 (P08684 whole entry): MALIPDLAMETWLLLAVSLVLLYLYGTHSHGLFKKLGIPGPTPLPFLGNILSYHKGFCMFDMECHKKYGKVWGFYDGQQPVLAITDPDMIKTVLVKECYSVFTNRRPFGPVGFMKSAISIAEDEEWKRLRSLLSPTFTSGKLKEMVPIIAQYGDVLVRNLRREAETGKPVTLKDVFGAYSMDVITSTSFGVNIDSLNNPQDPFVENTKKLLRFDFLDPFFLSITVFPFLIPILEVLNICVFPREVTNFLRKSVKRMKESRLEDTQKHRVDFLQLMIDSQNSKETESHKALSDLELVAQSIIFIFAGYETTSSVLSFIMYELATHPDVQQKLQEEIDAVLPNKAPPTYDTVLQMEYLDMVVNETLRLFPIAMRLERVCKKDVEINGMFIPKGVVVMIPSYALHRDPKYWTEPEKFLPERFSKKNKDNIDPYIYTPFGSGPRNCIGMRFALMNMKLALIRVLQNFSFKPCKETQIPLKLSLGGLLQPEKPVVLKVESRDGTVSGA

[18] = Cytotoxicity against human PANC1 cells assessed as cell growth inhibition after 48 hrs by MTT assay; format: functional; settings: PANC-1, 48 h; procedure, shortened: as §1
[19] = Cytotoxicity against human A375 cells assessed as cell growth inhibition after 48 hrs by MTT assay; format: functional; settings: A-375, 48 h; procedure, shortened: as §1
Mus musculus = assay: Toxicity in Swiss mouse implanted with Swiss mouse EAT cells assessed as body weight at 15 mg/kg, ip administered for 1 to 9 days measured on day 1 (reference value: 21.6 g); format: organism-based; settings: in vivo

Sequence of CYP2D6 (P10635 whole entry, canonical isoform): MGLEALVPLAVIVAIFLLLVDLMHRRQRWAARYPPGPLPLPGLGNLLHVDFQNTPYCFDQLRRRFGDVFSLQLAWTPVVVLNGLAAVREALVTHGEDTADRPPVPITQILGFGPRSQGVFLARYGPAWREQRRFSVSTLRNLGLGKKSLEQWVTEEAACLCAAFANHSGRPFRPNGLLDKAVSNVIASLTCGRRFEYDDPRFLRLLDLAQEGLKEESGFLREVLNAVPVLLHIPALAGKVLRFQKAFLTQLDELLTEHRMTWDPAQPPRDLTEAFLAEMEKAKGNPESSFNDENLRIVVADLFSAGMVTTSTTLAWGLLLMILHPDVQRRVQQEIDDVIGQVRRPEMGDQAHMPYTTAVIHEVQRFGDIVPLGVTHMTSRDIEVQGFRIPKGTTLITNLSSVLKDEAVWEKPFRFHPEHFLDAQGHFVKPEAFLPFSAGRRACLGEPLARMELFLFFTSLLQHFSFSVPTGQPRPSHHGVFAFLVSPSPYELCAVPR

Structure (SMILES) | inhibition at 10 min, 10 µM (CYP2D6) [%] | inhibition [1] [%] | GI50 at 48 h [2] [µM] | GI50 [3] [µM] | solubility thermodynamic at 4 h [4] [µg/mL] | Ratio IC50 (Homo sapiens [5]) | GI50 [6] [µM] | solubility thermodynamic at 4 h [7] [µg/mL] | GI50 [8] [µM] | Activity (PC-3 [9]) | inhibition at 10 min, 10 µM (CYP2C9) [%] | solubility thermodynamic at 4 h [10] [µg/mL] | solubility thermodynamic at 4 h [11] [µg/mL] | inhibition at 10 min, 10 µM (CYP1A2) [%] | efflux ratio at 1.5 h [12] | inhibition at 10 min, 10 µM (CYP2C19) [%] | Activity (MCF7) | Ratio IC50 (Homo sapiens [13]) | GI50 at 48 h [14] [µM] | GI50 at 48 h [16] [µM] | also measured
N#CCc1ccc(Nc2ncnc3ccc(-c4cncc5ccccc45)cc23)cc1 | -35 | 48.8 | > 50 | 10 | 1 (≈ 2.58 µM) | 5.9 | 12 | 1 (≈ 2.58 µM) | 9 | Dose-dependent effect | 87 | 800 (≈ 2060 µM) | 1 (≈ 2.58 µM) | 72 | 1.2 | 34 | Dose-dependent effect | > 133 | > 50 | > 50 | Activity (PC-3 [15]): 14%; Ratio IC50 (Homo sapiens [17]): 56; inhibition at 10 min, 10 µM (CYP3A4): 27%; GI50 [18]: 9 µM; GI50 [19]: 12 µM
N#CCc1ccc(Nc2ncnc3ccc(-c4ccc5[nH]ccc5c4)cc23)cc1 | 29 | 47.5 | > 50 | 18 | 5 (≈ 13.3 µM) | > 49.7 | 7 | 10 (≈ 26.6 µM) | 24 | Dose-dependent effect | 88 | 80 (≈ 213 µM) | 10 (≈ 26.6 µM) | 30 | 1.3 | 10 | Dose-dependent effect | > 49.7 | > 50 | > 50 | Activity (Mus musculus): 19.85 g; Ratio IC50 (Homo sapiens [17]): 3.7; inhibition at 10 min, 10 µM (CYP3A4): 51%; GI50 [18]: 16 µM; GI50 [19]: 31 µM
